# Assay results: publication PMC3716464 (Angewandte Chemie (International ed. in English), 2009)
# Tested on: b(h)CAII
# Assay: dot blot detection of b
# Type: binding, bovine; human
# Conditions: biligand in 0.1% serum, compared with triligand in 10% porcine serum
# In short: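 Dot blot with the test peptide as capture agent for b(h)CAII in 10% porcine serum, varying protein amount to find the detection limit. For comparison, the biligand anchor served as capture agent in 0.1% serum.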
smiles,measurement,value
C#CC[C@@H](N)C(=O)N[C@H](CCCCN)C(=O)N[C@H](Cc1c[nH]c2ccccc12)C(=O)N[C@H](CC(C)C)C(=O)N[C@H](Cc1c[nH]c2ccccc12)C(=O)NCC(=O)N[C@H](CC(C)C)C(=O)N[C@@H](CCCCn1cc(C[C@@H](NC(=O)[C@@H](CCCCN)NC(=O)[C@@H](Cc2ccccc2)NC(=O)[C@@H](Cc2c[nH]c3ccccc23)NC(=O)[C@@H](CC(C)C)NC(=O)[C@@H](CCCCN)NC(=O)[C@H](N)CC(C)C)C(N)=O)nn1)C(N)=O [(D-Pra)-kwlwGl-Tz1-kfwlkl],reduction in sensitivity (biligand anchor as capture agent versus triligand),more than 10 fold
